Here are results for 13 compounds from ChEMBL document CHEMBL4270530, “Surmounting the resistance against EGFR inhibitors through the development of thieno[2,3-d]pyrimidine-based dual EGFR/HER2 inhibitors” (Eur J Med Chem, 2018).

The IC50 is the midpoint of a concentration-inhibition curve.

Assay [1] concerns A-431. The experiment in a line: Cytotoxicity against human A431 cells over expressing EGFR assessed as reduction in cell viability after 72 hrs by sulforhodamine B assay. The format is functional, cell-based. The following applies: A-431, 72 h. Put shortly: (§1)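 Cells seeded and grown 24 h, then exposed to 0.1% DMSO vehicle or 0.3125-20 μM compound for 72 h. Fixed with ice-cold 50% TCA (1 h, 4 °C), stained with 0.4% SRB 30 min at room temperature, dye solubilized in 10 mM tris base pH 10.5, OD read at 560 nm. Survival fraction = OD treated/OD vehicle; IC50 from triplicates of at least two independent experiments, mean ± SD.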
A general note: Sulforhodamine B stains cellular protein and so reports cell mass.

Assay [2] deals with SK-BR-3. The experiment in a line: Cytotoxicity against human SKBR3 cells over expressing HER2 assessed as reduction in cell viability after 72 hrs by sulforhodamine B assay. Format: functional, cell-based. The following applies: SK-BR-3, 72 h. Put shortly: as §1
Assay [3] has as its system MDA-MB-361. The experiment in a line: Cytotoxicity against human MDA-MB-361 cells over expressing HER2 assessed as reduction in cell viability after 72 hrs by sulforhodamine B assay. The format is functional, cell-based. The following applies: MDA-MB-361, 72 h. Put shortly:
as §1

Assay [4] has as its system NCI-H1975. Put plainly: Cytotoxicity against human NCI-H1975 cells harboring EGFR T790M mutant assessed as reduction in cell viability after 72 hrs by sulforhodamine B assay. Format: functional, cell-based. The following applies: NCI-H1975, 72 h. Put shortly: as §1
The target in assay [5] is T1, Epidermal growth factor receptor (Homo sapiens, UniProt P00533). Put plainly: Inhibition of EGF-induced EGFR phosphorylation at Y1068 residues in EGFR over-expressing human A431 cells pretreated for 3 hrs followed by EGF-stimulation and measured after 10 mins by Western blot analysis. In outline: (§2)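 Overnight serum-starved A431 cells given indicated concentrations for 3 h, then 50 ng/ml EGF for 10 min. HEPES-buffer lysates resolved on 12% SDS-PAGE, transferred to nitrocellulose, blocked in 5% milk/TBST, probed with primary and HRP secondary antibodies, chemiluminescence read-out.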
T1 sequence (P00533 whole entry): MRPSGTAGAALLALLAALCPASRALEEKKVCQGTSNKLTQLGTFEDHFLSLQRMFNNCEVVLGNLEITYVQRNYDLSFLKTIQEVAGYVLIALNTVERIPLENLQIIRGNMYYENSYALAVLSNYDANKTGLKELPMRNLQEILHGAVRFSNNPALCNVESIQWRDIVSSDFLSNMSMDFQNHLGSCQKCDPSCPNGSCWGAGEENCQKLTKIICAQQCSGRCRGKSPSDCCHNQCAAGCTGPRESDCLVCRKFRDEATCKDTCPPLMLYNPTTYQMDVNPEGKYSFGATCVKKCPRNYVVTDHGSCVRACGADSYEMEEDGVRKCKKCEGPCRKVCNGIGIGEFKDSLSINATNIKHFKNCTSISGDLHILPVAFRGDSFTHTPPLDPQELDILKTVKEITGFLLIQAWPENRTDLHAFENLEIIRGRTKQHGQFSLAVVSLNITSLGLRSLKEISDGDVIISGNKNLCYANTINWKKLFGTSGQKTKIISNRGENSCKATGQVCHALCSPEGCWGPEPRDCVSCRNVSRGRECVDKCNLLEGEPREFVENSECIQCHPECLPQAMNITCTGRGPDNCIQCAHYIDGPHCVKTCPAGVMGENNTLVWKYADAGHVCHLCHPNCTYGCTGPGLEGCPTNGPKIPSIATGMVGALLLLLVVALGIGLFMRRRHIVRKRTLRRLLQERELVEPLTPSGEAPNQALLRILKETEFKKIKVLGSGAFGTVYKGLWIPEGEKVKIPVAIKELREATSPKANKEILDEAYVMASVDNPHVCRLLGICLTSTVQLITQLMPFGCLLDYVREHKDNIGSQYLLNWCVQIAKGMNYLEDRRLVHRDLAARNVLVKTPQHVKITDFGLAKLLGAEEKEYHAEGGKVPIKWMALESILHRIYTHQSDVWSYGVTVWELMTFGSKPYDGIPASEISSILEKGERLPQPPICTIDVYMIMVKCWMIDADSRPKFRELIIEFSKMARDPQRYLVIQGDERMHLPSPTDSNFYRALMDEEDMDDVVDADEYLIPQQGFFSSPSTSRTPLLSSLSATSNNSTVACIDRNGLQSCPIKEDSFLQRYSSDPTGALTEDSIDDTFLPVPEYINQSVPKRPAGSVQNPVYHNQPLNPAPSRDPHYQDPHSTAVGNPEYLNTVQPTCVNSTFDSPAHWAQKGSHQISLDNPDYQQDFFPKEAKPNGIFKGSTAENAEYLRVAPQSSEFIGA
In general terms: Immunoblotting shows a protein as a band on a membrane.

The target of assay [6] is T2, Receptor tyrosine-protein kinase erbB-2 (Homo sapiens, UniProt P04626). The experiment in a line: Inhibition of recombinant human N-terminal GST-tagged HER2 (679 to 1255 residues) expressed in baculovirus infected Sf9 cells using Poly-(Glu, Tyr) as substrate measured after 45 minutes by Kinase-Glo luminescent assay. (Kinase-Glo reads ATP consumption through a luciferase reaction.)
T2 sequence (P04626 whole entry, the tested form may be a part): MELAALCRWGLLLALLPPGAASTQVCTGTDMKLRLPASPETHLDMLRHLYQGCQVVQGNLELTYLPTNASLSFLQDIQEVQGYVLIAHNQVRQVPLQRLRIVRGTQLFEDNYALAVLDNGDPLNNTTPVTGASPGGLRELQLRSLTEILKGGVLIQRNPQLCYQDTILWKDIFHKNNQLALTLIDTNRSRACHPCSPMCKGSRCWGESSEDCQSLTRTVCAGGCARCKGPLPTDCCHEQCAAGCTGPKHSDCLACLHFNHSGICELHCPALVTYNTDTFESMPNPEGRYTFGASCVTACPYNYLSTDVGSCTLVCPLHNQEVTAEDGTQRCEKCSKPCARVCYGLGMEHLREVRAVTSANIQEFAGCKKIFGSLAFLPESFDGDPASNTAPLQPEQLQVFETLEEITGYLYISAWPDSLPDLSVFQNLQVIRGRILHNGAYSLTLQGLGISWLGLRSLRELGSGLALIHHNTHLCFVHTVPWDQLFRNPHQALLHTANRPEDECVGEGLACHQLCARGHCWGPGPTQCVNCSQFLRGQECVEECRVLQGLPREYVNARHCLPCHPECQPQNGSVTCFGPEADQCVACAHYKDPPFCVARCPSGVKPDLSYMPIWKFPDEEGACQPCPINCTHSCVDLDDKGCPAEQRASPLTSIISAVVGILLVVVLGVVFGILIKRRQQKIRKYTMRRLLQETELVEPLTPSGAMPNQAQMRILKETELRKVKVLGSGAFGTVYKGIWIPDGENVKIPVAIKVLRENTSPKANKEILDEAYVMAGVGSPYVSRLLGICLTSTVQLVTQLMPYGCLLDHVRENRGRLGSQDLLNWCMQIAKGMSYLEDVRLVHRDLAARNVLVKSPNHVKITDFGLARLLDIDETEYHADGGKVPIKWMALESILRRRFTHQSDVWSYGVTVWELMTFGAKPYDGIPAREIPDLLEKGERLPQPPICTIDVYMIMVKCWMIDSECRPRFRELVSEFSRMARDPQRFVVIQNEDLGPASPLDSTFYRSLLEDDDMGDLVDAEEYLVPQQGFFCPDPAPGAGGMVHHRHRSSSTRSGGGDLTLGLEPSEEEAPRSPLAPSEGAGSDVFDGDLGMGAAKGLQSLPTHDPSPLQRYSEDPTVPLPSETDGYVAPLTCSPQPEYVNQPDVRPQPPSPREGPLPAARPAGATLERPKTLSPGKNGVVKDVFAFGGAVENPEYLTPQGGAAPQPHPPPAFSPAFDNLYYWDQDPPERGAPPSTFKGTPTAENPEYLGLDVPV

The target of assay [7] is T1, Epidermal growth factor receptor. Put plainly: Inhibition of EGF-induced EGFR signalling in EGFR over-expressing human A431 cells assessed as reduction in ribosomal S6 phosphorylation at S235/236 residue at 5 to 20 uM pretreated for 3 hrs followed by EGF-stimulation and measured after 10 mins by Western blot analysis. In outline: as §2
For assay [8] the target is unchanged. Put plainly: Inhibition of EGF-induced EGFR signalling in EGFR over-expressing human A431 cells assessed as reduction in p70S6K phosphorylation at T389 residue at 5 to 20 uM pretreated for 3 hrs followed by EGF-stimulation and measured after 10 mins by Western blot analysis. In outline:
as §2

Assay [9] shares this target. Put plainly: Inhibition of recombinant human C-terminal His-tagged/N-terminal GST-tagged EGFR (668 to 1210 residues) expressed in baculovirus infected Sf9 cells using Poly-(Glu, Tyr) as substrate measured after 45 minutes by Kinase-Glo luminescent assay.
Assay [10] shares this target. The experiment in a line: Inhibition of EGF-induced EGFR signalling in EGFR over-expressing human A431 cells assessed as reduction in AKT phosphorylation at S473 residue at 5 to 20 uM pretreated for 3 hrs followed by EGF-stimulation and measured after 10 mins by Western blot analysis. In outline: as §2
Assay [11] concerns the target T2, Receptor tyrosine-protein kinase erbB-2. Put plainly: Inhibition of HER2 signalling in HER2 over-expressing human SKBR3 cells assessed as reduction in mTOR phosphorylation at S2448 residue at 2.5 to 10 uM after 72 hrs by Western blot analysis. In outline: (§3)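 SKBr3 cells (DMEM, 10% FBS) treated 72 h at indicated concentrations. HEPES-buffer lysates on 12% SDS-PAGE, nitrocellulose transfer, 5% milk/TBST block, immunoblotted for AKT/mTOR/S6 with HRP secondary and chemiluminescence; β-actin loading control.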

The target is the same in assay [12]. Put plainly: Inhibition of HER2 signalling in HER2 over-expressing human SKBR3 cells assessed as reduction in S6 phosphorylation at S235/236 residue at 2.5 to 10 uM after 72 hrs by Western blot analysis. Put shortly: as §3
Assay [13] shares this target. Put plainly: Inhibition of HER2 signalling in HER2 over-expressing human SKBR3 cells assessed as reduction in AKT phosphorylation at S473 residue at 2.5 to 10 uM after 72 hrs by Western blot analysis. In outline: as §3
For assay [14], the system named is Epidermal growth factor receptor (Homo sapiens), P00533 [T790M]. The experiment in a line: Inhibition of EGF-induced EGFR T790M mutant in human NCI-H1975 cells assessed as reduction in p70S6K phosphorylation at T389 residue at 2.5 to 10 uM pretreated for 2.5 hrs followed by EGF-stimulation and measured after 10 mins by Western blot analysis. The format is cell-based. Put shortly: (§4)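 Serum-starved overnight NCI-H1975 cells preincubated 2.5 h with compound, then stimulated with 50 ng/ml EGF for 10 min. Lysed in HEPES buffer, protein quantified, 12% SDS-PAGE, nitrocellulose transfer, milk blocking, HRP secondary, chemiluminescent detection.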
Sequence of Epidermal growth factor receptor (Homo sapiens), P00533 [T790M] (P00533 whole entry T790M): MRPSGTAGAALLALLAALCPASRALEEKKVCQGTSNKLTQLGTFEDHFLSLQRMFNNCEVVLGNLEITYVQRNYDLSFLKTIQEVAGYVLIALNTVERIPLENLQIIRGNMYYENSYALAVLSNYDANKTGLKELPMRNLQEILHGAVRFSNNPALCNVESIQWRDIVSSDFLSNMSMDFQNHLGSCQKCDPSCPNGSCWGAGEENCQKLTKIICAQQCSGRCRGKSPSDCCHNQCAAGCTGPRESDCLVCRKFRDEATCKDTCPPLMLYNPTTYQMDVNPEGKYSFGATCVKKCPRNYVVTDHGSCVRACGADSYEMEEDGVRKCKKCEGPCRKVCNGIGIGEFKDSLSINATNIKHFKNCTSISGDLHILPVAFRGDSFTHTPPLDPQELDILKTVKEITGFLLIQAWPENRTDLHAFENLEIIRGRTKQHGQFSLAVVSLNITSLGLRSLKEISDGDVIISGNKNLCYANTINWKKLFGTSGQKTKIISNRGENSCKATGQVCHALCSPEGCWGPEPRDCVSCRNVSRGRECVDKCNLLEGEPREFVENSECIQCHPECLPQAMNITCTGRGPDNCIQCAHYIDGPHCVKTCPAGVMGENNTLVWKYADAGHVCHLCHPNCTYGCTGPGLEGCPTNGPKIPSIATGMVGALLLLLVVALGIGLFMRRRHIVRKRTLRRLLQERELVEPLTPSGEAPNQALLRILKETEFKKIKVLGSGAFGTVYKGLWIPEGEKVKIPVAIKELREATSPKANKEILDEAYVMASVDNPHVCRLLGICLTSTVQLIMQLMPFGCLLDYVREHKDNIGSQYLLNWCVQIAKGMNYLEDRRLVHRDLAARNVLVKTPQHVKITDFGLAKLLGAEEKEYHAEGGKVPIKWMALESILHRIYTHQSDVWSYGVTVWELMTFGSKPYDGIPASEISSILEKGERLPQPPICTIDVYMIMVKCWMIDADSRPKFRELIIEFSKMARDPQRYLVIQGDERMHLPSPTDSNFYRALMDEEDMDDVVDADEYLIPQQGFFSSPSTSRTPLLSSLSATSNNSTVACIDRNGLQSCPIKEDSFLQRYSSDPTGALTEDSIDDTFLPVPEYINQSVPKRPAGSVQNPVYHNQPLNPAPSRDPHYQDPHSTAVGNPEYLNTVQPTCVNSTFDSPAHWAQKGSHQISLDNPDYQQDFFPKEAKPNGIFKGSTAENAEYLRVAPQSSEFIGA

Assay [15] has the same test system. The experiment in a line: Inhibition of EGFR T790M mutant in human NCI-H1975 cells assessed as reduction in ribosomal S6 phosphorylation at S235/236 residue after 72 hrs by Western blot analysis. Format: cell-based. In outline:
(§5)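 Unstimulated NCI-H1975 cells exposed to indicated concentrations for 72 h. Lysates in HEPES buffer run on 12% SDS-PAGE, blotted to nitrocellulose and probed for AKT/S6K/S6 signalling with chemiluminescent detection; β-actin loading control.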

Assay [16] deals with MDA-MB-361. Put plainly: Induction of apoptosis in human MDA-MB-361 cells after 24 hrs by Annexin-V-FITC/propidium iodide staining based flow cytometry. Format: functional, cell-based.
Assay [17] concerns the target T1, Epidermal growth factor receptor. The experiment in a line: Inhibition of EGF-induced EGFR signalling in EGFR over-expressing human A431 cells assessed as reduction in AKT phosphorylation at S473 residue at 2.5 to 10 uM pretreated for 3 hrs followed by EGF-stimulation and measured after 10 mins by Western blot analysis. Put shortly:
as §2

The subject of assay [18] is NCI-H1975. Put plainly: Induction of apoptosis in human NCI-H1975 cells harboring EGFR T790M mutant assessed as increase in apoptotic cells at 2.5 to 10 uM after 72 hrs by Annexin-V-FITC/propidium iodide staining based flow cytometry. The format is functional, cell-based.
For assay [19], the target named is T1, Epidermal growth factor receptor. Put plainly: Inhibition of EGF-induced EGFR signalling in EGFR over-expressing human A431 cells assessed as reduction in p70S6K phosphorylation at T389 residue at 2.5 to 10 uM pretreated for 3 hrs followed by EGF-stimulation and measured after 10 mins by Western blot analysis. Put shortly: as §2
The subject of assay [20] is Epidermal growth factor receptor (Homo sapiens), P00533 [T790M]. Put plainly: Inhibition of EGF-induced EGFR T790M mutant in human NCI-H1975 cells assessed as reduction in AKT phosphorylation at S473 residue at 2.5 to 10 uM pretreated for 2.5 hrs followed by EGF-stimulation and measured after 10 mins by Western blot analysis. Format: cell-based. In outline: as §4
The test system is the same in assay [21]. Put plainly: Inhibition of EGF-induced EGFR T790M mutant phosphorylation in human NCI-H1975 cells at 2.5 to 10 uM pretreated for 2.5 hrs followed by EGF-stimulation and measured after 10 mins by Western blot analysis. Format: cell-based. In outline:
as §4

Assay [22] has the same test system. The experiment in a line: Inhibition of EGFR T790M mutant in human NCI-H1975 cells assessed as reduction in p70S6K phosphorylation at T389 residue after 72 hrs by Western blot analysis. Format: cell-based. Put shortly:
as §5

Assay [23] concerns the target T1, Epidermal growth factor receptor. The experiment in a line: Inhibition of EGF-induced EGFR signalling in EGFR over-expressing human A431 cells assessed as reduction in ribosomal S6 phosphorylation at S235/236 residue at 2.5 to 10 uM pretreated for 3 hrs followed by EGF-stimulation and measured after 10 mins by Western blot analysis. In outline:
as §2

Assay [24] concerns Epidermal growth factor receptor (Homo sapiens), P00533 [T790M]. The experiment in a line: Inhibition of EGF-induced EGFR T790M mutant in human NCI-H1975 cells assessed as reduction in ribosomal S6 phosphorylation at S235/236 residue at 2.5 to 10 uM pretreated for 2.5 hrs followed by EGF-stimulation and measured after 10 mins by Western blot analysis. Format: cell-based. Put shortly:
as §4

The test system is the same in assay [25]. Put plainly: Inhibition of EGFR T790M mutant in human NCI-H1975 cells assessed as reduction in AKT phosphorylation at S473 residue after 72 hrs by Western blot analysis. The format is cell-based. Put shortly:
as §5

For assay [26], the system named is NCI-H1975. Put plainly: Induction of apoptosis in human NCI-H1975 cells harboring EGFR T790M mutant assessed as increase in necrotic cells at 2.5 to 10 uM after 72 hrs by Annexin-V-FITC/propidium iodide staining based flow cytometry. The format is functional, cell-based. Put shortly: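 NCI-H1975 cells grown in RPMI-1640 with 2 mM L-glutamine and 10% FBS, exposed 72 h to indicated concentrations. Harvested, ethanol-fixed on ice, PI-stained overnight at 4 °C. Flow cytometry on 20 000 cells/sample gave percent live, early apoptotic and late apoptotic/necrotic cells.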

Activity calls are given as the source filed them. The calls are words filed in the database; no cut-off is given here. A value given as a limit tells only on which side of the number the result lay.

For the compound `CS(=O)(=O)CCNCc1ccc(-c2ccc3ncnc(Nc4ccc(OCc5cccc(F)c5)c(Cl)c4)c3c2)o1`, the concentration for half-maximal inhibition (IC50) was found to be 1.69 µM in [1], 0.17 µM in [2], 13.7 µM in [3] and 11.5 µM in assay [4].
On to `O=[N+]([O-])c1ccc(-c2cc3c(NCc4ccccc4)ncnc3s2)cc1`, for which the IC50 in [1] is 4.87 µM; in assay [3], more than 20 µM.
Taken in the same sequence, the figures for `CCOC(=O)Nc1ccc(-c2cc3c(Nc4ccc(Oc5cccc(C(F)(F)F)c5)c(Cl)c4)ncnc3s2)cc1` were 17 µM and more than 20 µM.
On to `O=[N+]([O-])c1ccc(-c2cc3c(Nc4ccc5c(cnn5Cc5ccccc5)c4)ncnc3s2)cc1`, for which the IC50 in [1] and in [3] was more than 20 µM each time.
Turning to `Nc1ccc(-c2cc3c(Nc4ccc(Oc5cccc(C(F)(F)F)c5)c(Cl)c4)ncnc3s2)cc1`, the concentration for half-maximal inhibition (IC50) in assay [1] stood at 11.4 µM; in assay [2], 6 µM; in assay [3], 5.85 µM; in [6], 1.5 µM; in [9] it was 0.0214 µM; in [4] it was 13.9 µM. In addition, the inhibition result in assay [5] is “Dose-dependent effect”. Also, the inhibition result in assay [7], in assay [8] and in assay [10] was “Active” each time.
As to `Nc1ccc(-c2cc3c(NCc4ccccc4)ncnc3s2)cc1`, the IC50 in assay [1] and in assay [3] was more than 20 µM each time.
Take `O=C(Nc1ccc(-c2cc3c(Nc4ccc(Oc5cccc(C(F)(F)F)c5)c(Cl)c4)ncnc3s2)cc1)NC1CC1`: the 50% inhibitory concentration (IC50) in [1] came out at 2.34 µM; in assay [3], 3.83 µM; in [6], 37.1 µM; in [9], 0.112 µM.
`CC(C)/C=C/C(=O)Nc1ccc(-c2cc3c(Nc4ccc(Oc5cccc(C(F)(F)F)c5)c(Cl)c4)ncnc3s2)cc1`: the IC50 in assay [1] was 0.23 µM; in assay [3], more than 20 µM.
Taken in the same sequence, the figures for `O=C(O)/C=C\C(=O)Nc1ccc(-c2cc3c(Nc4ccc(Oc5cccc(C(F)(F)F)c5)c(Cl)c4)ncnc3s2)cc1` were more than 20 µM and more than 20 µM.
With `CS(=O)(=O)Nc1ccc(-c2cc3c(Nc4ccc(Oc5cccc(C(F)(F)F)c5)c(Cl)c4)ncnc3s2)cc1`, the 50% inhibitory concentration (IC50) in assay [1] came to 5.25 µM; in assay [3], 9.86 µM; in assay [6] it was 19.2 µM.
Consider `CC(=O)Nc1ccc(-c2cc3c(Nc4ccc(Oc5cccc(C(F)(F)F)c5)c(Cl)c4)ncnc3s2)cc1`, for which the half-inhibitory concentration (IC50) in assay [1] came out at 10.5 µM; in [2], 4.7 µM; in assay [3] it was 10.5 µM; in assay [6], 0.879 µM; in assay [9], 0.0477 µM; in assay [4] it was 12.7 µM. Besides, the inhibition entry in assay [11], in [12] and in assay [13] was “Active” each time.
As to `O=[N+]([O-])c1ccc(-c2cc3c(Nc4ccc(Oc5cccc(C(F)(F)F)c5)c(Cl)c4)ncnc3s2)cc1`, the IC50 in assay [1] amounted to 1.72 µM; in assay [3], 3.65 µM.
As for `O=C(NCCN1CCOCC1)Nc1ccc(-c2cc3c(Nc4ccc(Oc5cccc(C(F)(F)F)c5)c(Cl)c4)ncnc3s2)cc1`, the half-inhibitory concentration (IC50) in assay [1] was found to be 1.45 µM; in [2] it was 4.83 µM; in [3] it was 3.5 µM; in assay [6], 1.2 µM; in [9], 0.0917 µM; in assay [4], 4.2 µM. Moreover, the inhibition entry in assay [14], in assay [17], in [19], in assay [20], in [21] and in assay [23] was “Active” each time. Also, the inhibition result in assay [24] was “Active”. Besides, the inhibition entry in [5], in assay [15], in assay [22] and in [25] was “Dose-dependent effect” throughout. Further, the Activity result in assay [16] is “Dose-dependent effect”. Also, the result in assay [18] and in assay [26] was Active.
